Measured values taken from ChEMBL document CHEMBL5724801, “EUbOPEN Chemogenomics Library - Multiplex” (2024).
Values joined by “and” are separate entries in the source; they are usually repeats but may differ in a detail not shown here. Identical values can stand only once.

System: Fibroblast
Assay: Multiplex assay against human fibroblast
Assay type: toxicity, cell-based
In short: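 Cells were classed with CellPathfinder machine-learning gating, first as Hoechst high-intensity objects or normal cells, then (normal cells) as healthy, pyknosed or fragmented nuclei, and finally (pyknosed cells) as mitotic or apoptotic. Staining of live cells at seeding used Hoechst33342, BioTracker Green Microtubule Cytoskeleton Dye, MitoTracker Red and Annexin V Alexa Fluor 680, with imaging on a CQ1 microscope at 37°C and 5% CO2 after compound addition. Tubulin, mitochondrial-mass and membrane-permeability phenotypes are per cents of healthy-nucleus cells.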

[1] = 12 h, 1 µM, compound concentration 1 uM
[2] = 12 h, 10 µM, compound concentration 10 uM
[3] = 24 h, 1 µM, compound concentration 1 uM
[4] = 24 h, 10 µM, compound concentration 10 uM
[5] = 48 h, 1 µM, compound concentration 1 uM
[6] = 48 h, 10 µM, compound concentration 10 uM

SMILES: COc1cc(C(=O)N2CC[C@@H](O)[C@@H](N)C2)cc2nc(-c3cc4ccccc4n3CC3CC3)n(C)c12.Cl
- Population Apoptotic (%) [1]: 21% and 48%
- Population Fragmented Nuclei (%) [1]: 25% and 24%
- Population Healthy Nuclei (%) [1]: 62% and 44%
- Population Hoechst High Intensity Objects (%) [1]: 2% and 3%
- Population Membrane Permeable-Phenotype (%) [1]: 0% and 10%
- Population Mitochondria Different-Phenotype (%) [1]: 4% and 14%
- Population Mitotic Cells (%) [1]: 78% and 51%
- Population Normal (%) [1]: 97% and 96%
- Population Pyknosed Nuclei (%) [1]: 12% and 31%
- Population Tubulin-Different-Phenotype (%) [1]: 55% and 69%
- Total Cell Count [1]: 160 and 130
- Population Apoptotic (%) [2]: 60% and 48%
- Population Fragmented Nuclei (%) [2]: 22% and 30%
- Population Healthy Nuclei (%) [2]: 57% and 44%
- Population Hoechst High Intensity Objects (%) [2]: 6% and 10%
- Population Membrane Permeable-Phenotype (%) [2]: 0% and 2%
- Population Mitochondria Different-Phenotype (%) [2]: 34% and 25%
- Population Mitotic Cells (%) [2]: 40% and 51%
- Population Normal (%) [2]: 93% and 89%
- Population Pyknosed Nuclei (%) [2]: 19% and 25%
- Population Tubulin-Different-Phenotype (%) [2]: 97% and 92%
- Total Cell Count [2]: 271 and 179
- Population Apoptotic (%) [3]: 55% and 60%
- Population Fragmented Nuclei (%) [3]: 24% and 31%
- Population Healthy Nuclei (%) [3]: 62% and 36%
- Population Hoechst High Intensity Objects (%) [3]: 3% and 4%
- Population Membrane Permeable-Phenotype (%) [3]: 0% and 4%
- Population Mitotic Cells (%) [3]: 45% and 39%
- Population Normal (%) [3]: 96% and 95%
- Population Pyknosed Nuclei (%) [3]: 13% and 31%
- Population Tubulin-Different-Phenotype (%) [3]: 51% and 79%
- Total Cell Count [3]: 158 and 125
- Population Apoptotic (%) [4]: 73% and 62%
- Population Fragmented Nuclei (%) [4]: 15% and 27%
- Population Healthy Nuclei (%) [4]: 68% and 54%
- Population Hoechst High Intensity Objects (%) [4]: 7% and 5%
- Population Membrane Permeable-Phenotype (%) [4]: 0% and 3%
- Population Mitochondria Different-Phenotype (%) [4]: 55% and 41%
- Population Mitotic Cells (%) [4]: 26% and 37%
- Population Normal (%) [4]: 92% and 94%
- Population Pyknosed Nuclei (%) [4]: 16% and 17%
- Population Tubulin-Different-Phenotype (%) [4]: 94% and 92%
- Total Cell Count [4]: 274 and 174
- Population Apoptotic (%) [5]: 80% and 64%
- Population Fragmented Nuclei (%) [5]: 22% and 38%
- Population Healthy Nuclei (%) [5]: 67% and 41%
- Population Hoechst High Intensity Objects (%) [5]: 6% and 1%
- Population Membrane Permeable-Phenotype (%) [5]: 0% and 3%
- Population Mitochondria Different-Phenotype (%) [5]: 8% and 16%
- Population Mitotic Cells (%) [5]: 20% and 35%
- Population Normal (%) [5]: 93% and 98%
- Population Pyknosed Nuclei (%) [5]: 10% and 20%
- Population Tubulin-Different-Phenotype (%) [5]: 44% and 80%
- Total Cell Count [5]: 161 and 153
- Population Apoptotic (%) [6]: 86%
- Population Fragmented Nuclei (%) [6]: 20% and 32%
- Population Healthy Nuclei (%) [6]: 64% and 55%
- Population Hoechst High Intensity Objects (%) [6]: 8% and 4%
- Population Membrane Permeable-Phenotype (%) [6]: 0%
- Population Mitochondria Different-Phenotype (%) [6]: 62% and 36%
- Population Mitotic Cells (%) [6]: 13%
- Population Normal (%) [6]: 91% and 95%
- Population Pyknosed Nuclei (%) [6]: 15% and 11%
- Population Tubulin-Different-Phenotype (%) [6]: 94%
- Total Cell Count [6]: 256 and 193

SMILES: CN(C)CCCc1cc(C(=O)Nc2ccc(-c3ccncc3)cc2)ccc1O.Cl.Cl
- Population Apoptotic (%) [1]: 31% and 44%
- Population Fragmented Nuclei (%) [1]: 15% and 22%
- Population Healthy Nuclei (%) [1]: 65% and 52%
- Population Hoechst High Intensity Objects (%) [1]: 4% and 2%
- Population Membrane Permeable-Phenotype (%) [1]: 0% and 4%
- Population Mitochondria Different-Phenotype (%) [1]: 7% and 4%
- Population Mitotic Cells (%) [1]: 68% and 55%
- Population Normal (%) [1]: 95% and 97%
- Population Pyknosed Nuclei (%) [1]: 18% and 24%
- Population Tubulin-Different-Phenotype (%) [1]: 22% and 40%
- Total Cell Count [1]: 122 and 120
- Population Apoptotic (%) [2]: 68% and 48%
- Population Fragmented Nuclei (%) [2]: 33% and 31%
- Population Healthy Nuclei (%) [2]: 58% and 51%
- Population Hoechst High Intensity Objects (%) [2]: 7% and 4%
- Population Membrane Permeable-Phenotype (%) [2]: 0% and 4%
- Population Mitochondria Different-Phenotype (%) [2]: 15% and 6%
- Population Mitotic Cells (%) [2]: 31% and 51%
- Population Normal (%) [2]: 92% and 95%
- Population Pyknosed Nuclei (%) [2]: 7% and 17%
- Population Tubulin-Different-Phenotype (%) [2]: 43% and 45%
- Total Cell Count [2]: 305 and 236
- Population Apoptotic (%) [3]: 30% and 37%
- Population Fragmented Nuclei (%) [3]: 16% and 22%
- Population Healthy Nuclei (%) [3]: 66% and 50%
- Population Hoechst High Intensity Objects (%) [3]: 1% and 4%
- Population Membrane Permeable-Phenotype (%) [3]: 2% and 1%
- Population Mitochondria Different-Phenotype (%) [3]: 3% and 7%
- Population Mitotic Cells (%) [3]: 70% and 62%
- Population Normal (%) [3]: 98% and 95%
- Population Pyknosed Nuclei (%) [3]: 17% and 27%
- Population Tubulin-Different-Phenotype (%) [3]: 25% and 45%
- Total Cell Count [3]: 119 and 111
- Population Apoptotic (%) [4]: 47% and 42%
- Population Fragmented Nuclei (%) [4]: 30% and 31%
- Population Healthy Nuclei (%) [4]: 63% and 53%
- Population Hoechst High Intensity Objects (%) [4]: 6% and 4%
- Population Membrane Permeable-Phenotype (%) [4]: 0% and 5%
- Population Mitochondria Different-Phenotype (%) [4]: 11% and 5%
- Population Mitotic Cells (%) [4]: 52% and 57%
- Population Normal (%) [4]: 93% and 95%
- Population Pyknosed Nuclei (%) [4]: 5% and 14%
- Population Tubulin-Different-Phenotype (%) [4]: 40% and 42%
- Total Cell Count [4]: 339 and 242
- Population Apoptotic (%) [5]: 62% and 50%
- Population Fragmented Nuclei (%) [5]: 28% and 23%
- Population Healthy Nuclei (%) [5]: 59% and 54%
- Population Hoechst High Intensity Objects (%) [5]: 0% and 8%
- Population Membrane Permeable-Phenotype (%) [5]: 0% and 1%
- Population Mitochondria Different-Phenotype (%) [5]: 1% and 5%
- Population Mitotic Cells (%) [5]: 37% and 50%
- Population Normal (%) [5]: 99% and 91%
- Population Pyknosed Nuclei (%) [5]: 12% and 21%
- Population Tubulin-Different-Phenotype (%) [5]: 29% and 46%
- Total Cell Count [5]: 126 and 111
- Population Apoptotic (%) [6]: 56% and 51%
- Population Fragmented Nuclei (%) [6]: 28% and 35%
- Population Healthy Nuclei (%) [6]: 60% and 53%
- Population Hoechst High Intensity Objects (%) [6]: 11% and 2%
- Population Membrane Permeable-Phenotype (%) [6]: 0% and 3%
- Population Mitochondria Different-Phenotype (%) [6]: 8% and 2%
- Population Mitotic Cells (%) [6]: 43% and 48%
- Population Normal (%) [6]: 88% and 97%
- Population Pyknosed Nuclei (%) [6]: 11% and 10%
- Population Tubulin-Different-Phenotype (%) [6]: 48% and 39%
- Total Cell Count [6]: 321 and 261
